Assay results published in ChEMBL document CHEMBL2311346, “An unprecedented reversible mode of action of β-lactams for the inhibition of human fatty acid amide hydrolase (hFAAH)” (Eur J Med Chem, 2013).
Activity calls are given as the source filed them. The calls are words filed in the database; no cut-off is given here.

Tests used:
[1] = biological target: T1, Fatty-acid amide hydrolase 1 (Homo sapiens) (UniProt O00519); test: Irreversible inhibition of human recombinant FAAH using [3H]AEA as substrate incubated up to 90 mins by compound dilution method
T1 sequence (whole entry): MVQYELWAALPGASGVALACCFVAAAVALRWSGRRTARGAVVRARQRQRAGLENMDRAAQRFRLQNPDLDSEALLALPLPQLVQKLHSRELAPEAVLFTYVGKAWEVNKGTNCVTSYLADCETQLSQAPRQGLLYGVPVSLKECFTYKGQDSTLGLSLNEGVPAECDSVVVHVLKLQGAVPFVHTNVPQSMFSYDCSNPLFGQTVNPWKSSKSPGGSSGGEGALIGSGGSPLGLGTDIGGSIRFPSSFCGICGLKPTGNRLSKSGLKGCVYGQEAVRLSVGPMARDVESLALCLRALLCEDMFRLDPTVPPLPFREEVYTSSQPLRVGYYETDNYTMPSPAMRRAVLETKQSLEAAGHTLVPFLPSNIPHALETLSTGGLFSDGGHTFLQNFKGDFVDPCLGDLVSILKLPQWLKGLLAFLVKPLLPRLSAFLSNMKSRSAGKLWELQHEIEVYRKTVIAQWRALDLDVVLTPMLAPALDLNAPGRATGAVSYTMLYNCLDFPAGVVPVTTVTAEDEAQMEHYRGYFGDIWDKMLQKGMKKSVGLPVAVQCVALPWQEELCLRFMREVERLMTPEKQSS

[2] = biological target: T2, Fatty-acid amide hydrolase 1 (Homo sapiens, UniProt O00519); test: Inhibition of human recombinant FAAH-mediated [3H]AEA hydrolysis after 10 mins by liquid scintillation assay
T2 sequence (O00519 whole entry): T1 sequence (whole entry)
In short: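 Human recombinant FAAH in 10 mM Tris–HCl, 1 mM EDTA, 0.1% BSA, pH 7.4, with compound in DMSO (DMSO controls) and [3H]-AEA (2 µM final), 37 °C for 10 min. Ice-cold chloroform/methanol stop, centrifugation, [3H]-ethanolamine in upper methanol/buffer phase counted by scintillation. Buffer-only blank subtracted; IC50 from three independent experiments.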

Monoglyceride lipase = biological target: T3, Monoglyceride lipase (Homo sapiens, UniProt Q99685); test: Inhibition of human recombinant MAGL using [3H]-2-OG as substrate incubated for 30 mins at room temperature followed by incubation at 37 degC for 10 mins by liquid scintillation assay
T3 sequence (Q99685 whole entry): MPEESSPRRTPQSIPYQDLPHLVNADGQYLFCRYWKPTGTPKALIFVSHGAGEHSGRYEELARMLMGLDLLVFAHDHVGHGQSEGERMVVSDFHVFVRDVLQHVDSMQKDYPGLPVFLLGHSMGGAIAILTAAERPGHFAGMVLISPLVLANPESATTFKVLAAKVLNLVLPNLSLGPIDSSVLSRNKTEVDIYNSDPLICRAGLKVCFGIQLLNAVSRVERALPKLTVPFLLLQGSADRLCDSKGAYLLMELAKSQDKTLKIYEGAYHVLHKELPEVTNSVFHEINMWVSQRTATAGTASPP
In short: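 Purified human recombinant MAGL in 10 mM Tris–HCl, 1 mM EDTA, 0.1% BSA, pH 8.0, with compound in DMSO (DMSO controls) and [3H]-2-OG (2 µM final). Preincubated 20 °C for 30 min, then 37 °C for 10 min. Ice-cold chloroform/methanol stop; lower chloroform phase counted by liquid scintillation; buffer-only blank subtracted.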

[3] = biological target: T1, Fatty-acid amide hydrolase 1 (Homo sapiens); test: Competitive reversible inhibition of human recombinant FAAH using [3H]AEA as substrate incubated up to 90 mins by compound dilution method
In short: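 Wash-out: human recombinant FAAH (27.5 µg) preincubated 1 h at room temperature with inhibitor or DMSO in 15 µL, at concentrations inhibiting before but not after dilution; diluted 100-fold in assay buffer. Aliquots taken at 0, 30 and 90 min post-dilution, given [3H]-AEA (2 µM final), 37 °C for 30 min; stopped with chloroform/methanol; aqueous phase counted; buffer blank subtracted.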

Homo sapiens = species: Homo sapiens; test: Selectivity ratio of IC50 for human recombinant MAGL to IC50 for human recombinant FAAH
[4] = biological target: T4, Monoglyceride lipase (Homo sapiens) (UniProt Q99685); test: Inhibition of human recombinant MAGL using [3H]-2-OG as substrate at 1 mM incubated for 30 mins at room temperature followed by incubation at 37 degC for 10 mins by liquid scintillation assay
T4 sequence (whole entry): T3 sequence (Q99685 whole entry)

Row | Compound | IC50 [2] [nM] | IC50 (Monoglyceride lipase) [µM] | further results
1 | NC(=O)c1cccc(-c2cccc(OC(=O)NC3CCCCC3)c2)c1 |  |  | inhibition [1]: Active
2 | C=CCNC(=O)N1C[C@@H]([C@@H](C)OC(=O)COCc2ccccc2)C1=O | 70.9 | 56.8 | 
3 | C=CCOC(=O)N1C[C@@H]([C@@H](C)OC(=O)CCCc2ccccc2)C1=O | 3.65 | 10.3 | inhibition [3]: Active; Ratio IC50 (Homo sapiens): 2800
4 | C=CCNC(=O)N1C[C@@H]([C@@H](C)OC(=O)NCCc2ccccc2)C1=O | 28.6 |  | 
5 | C=CCOC(=O)N1C[C@@H]([C@@H](C)OC(=O)COCc2ccccc2)C1=O | 30.1 |  | 
6 | CCCSC(=O)N1C[C@@H]([C@@H](C)OC(=O)CCCc2ccccc2)C1=O | 12.1 | 19 | inhibition [3]: Active
7 | C=CCNC(=S)N1C[C@@H]([C@@H](C)OC(=O)CCCc2ccccc2)C1=O | 146 |  | inhibition (INH) [4]: 60%
8 | O=C(CCCCCCc1ccccc1)c1nc2ncccc2o1 |  |  | inhibition [3]: Active
9 | C=CCNC(=S)N1C[C@@H]([C@@H](C)OC(=O)NCCc2ccccc2)C1=O | 959 |  | inhibition (INH) [4]: 25%
10 | C=CCCC(=O)N1C[C@@H]([C@@H](C)OC(=O)CCCc2ccccc2)C1=O |  | 4.06 | 
11 | C=CCCC(=O)N1C[C@@H]([C@@H](C)OC(=O)COCc2ccccc2)C1=O | 30.9 |  | 
12 | C=CCNC(=S)N1C[C@@H]([C@@H](C)OC(=O)COCc2ccccc2)C1=O | 1040 | 122 | 
13 | C=CCOC(=O)N1C[C@@H]([C@@H](C)OC(=O)NCCc2ccccc2)C1=O | 12.1 |  | 
14 | C=CCCC(=O)N1C[C@@H]([C@@H](C)OC(=O)NCCc2ccccc2)C1=O | 33.2 |  | 
15 | C=CCCC(=O)N1C[C@@H]([C@@H](C)OC(=O)CCCc2ccncc2)C1=O | 310 |  | 
16 | C=CCNC(=O)N1C[C@@H]([C@@H](C)OC(=O)CCCc2ccccc2)C1=O | 5.56 | 98.4 | Ratio IC50 (Homo sapiens): 18000
